Results collected from several papers.
Lines come from different studies, so protocols differ.
Effect on: cell growth or viability

SMILES	cell line	method	time	IC50
CCOc1nc(-c2cccc(O)c2)cc(-c2cc3cc(Cl)ccc3nc2N2CCOCC2)c1C#N	Caco-2	MTT	72 h	0.117 µM
C=CC(=O)N1CCN(c2nc(=O)n(-c3c(C)ccnc3C(C)C)c3nc(-c4c(O)cccc4F)c(F)cc23)[C@@H](C)C1	UMUC3	ATP luminescence		0.0488 µM
COc1nc(NCc2cn(-c3ccc(NC(=O)c4ccc(Cl)cc4)cc3)nn2)nc(OC)n1	Caco-2	MTT	72 h	0.62 µM
COc1cc2c3c(n(CCCN4CCOCC4)c(=O)c2cc1OC)-c1nc2c(cc1C3=O)OCO2	TC-32	MTS	72 h	0.569 µM
CCOc1nc(-c2cccc(O)c2)cc(-c2cc3ccccc3nc2N2CCOCC2)c1C#N	Caco-2	MTT	72 h	0.141 µM
COc1nc(NCc2cn(-c3ccc(NC(=O)c4ccccc4)cc3)nn2)nc(OC)n1	Caco-2	MTT	72 h	0.766 µM
N[C@H]1CC[C@H](N[C@@H]2C[C@H]2c2ccccc2)CC1	TC-32	resazurin		178 µM
CCCOc1nc(-c2cccc(O)c2)cc(-c2cc3cc(Cl)ccc3nc2N2CCOCC2)c1C#N	Caco-2	MTT	72 h	0.355 µM
CC(C)c1ccccc1[C@@H]1CCCN1C1CC2(CCN(c3ccc(C(=O)NS(=O)(=O)c4ccc(NC[C@H]5CC[C@](C)(O)CC5)c([N+](=O)[O-])c4)c(Oc4cnc5[nH]ccc5c4)c3)CC2)C1	SU-DHL-4	ATP luminescence	48 h	0.0027 µM
COc1nc(NCc2cn(-c3ccc(C(=O)Nc4ccc(Cl)cc4)cc3)nn2)nc(OC)n1	Caco-2	MTT	72 h	0.543 µM
C=C(F)C(=O)N1CCN(c2nc(OC[C@@H]3CCCN3C)nc3c2CCN(c2cccc4cccc(Cl)c24)C3)C[C@@H]1CC#N	UMUC3	ATP luminescence		0.294 µM
COc1cc2c3c(n(CCCNCCO)c(=O)c2cc1OC)-c1nc2c(cc1C3=O)OCO2	TC-32	MTS	72 h	0.104 µM
COc1nc(NCc2cn(-c3ccc(C(=O)Nc4ccc(C)cc4)cc3)nn2)nc(OC)n1	Caco-2	MTT	72 h	0.514 µM
CCNCCCn1c2c(c3cc(OC)c(OC)cc3c1=O)C(=O)c1cc3c(nc1-2)OCO3	TC-32	MTS	72 h	0.053 µM
COc1nc(NCc2cn(-c3ccc(NC(=O)c4ccc([N+](=O)[O-])cc4)cc3)nn2)nc(OC)n1	Caco-2	MTT	72 h	0.658 µM
COc1cccc2c1C(=O)c1c(O)c3c(c(O)c1C2=O)C[C@@](O)(C(=O)CO)C[C@@H]3O[C@H]1C[C@H](N)[C@H](O)[C@H](C)O1	NCI-H1650	MTT	72 h	0.12 µM
